From ChEMBL document CHEMBL1137710, “Synthesis and in vitro antitumor activity of new quinoxaline derivatives” (2009)

Experiments:
Type in all cases: functional
K562 = assay: Growth inhibition of human K562 cells after 48 hrs by sulforhodamine B assay; settings: K562, 48 h
In short: (§1)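 NCI 60-human-tumor-cell-line panel, with compounds tested over a 5-log dose range. Values are taken from dose-response curves as log10 molar concentrations: GI50 is 50% net growth inhibition, TGI is total growth inhibition, and LC50 is 50% net cell death.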

M14 = assay: Growth inhibition of human M14 cells after 48 hrs by sulforhodamine B assay; settings: M14, 48 h; in short: as §1
NCI-H522 = assay: Growth inhibition of human NCI-H522 cells after 48 hrs by sulforhodamine B assay; settings: NCI-H522, 48 h; in short: as §1
HOP-62 = assay: Growth inhibition of human HOP62 cells after 48 hrs by sulforhodamine B assay; settings: HOP-62, 48 h; in short: as §1
SK-OV-3 = assay: Growth inhibition of human SKOV3 cells after 48 hrs by sulforhodamine B assay; settings: SK-OV-3, 48 h; in short: as §1
UACC-62 = assay: Growth inhibition of human UACC62 cells after 48 hrs by sulforhodamine B assay; settings: UACC-62, 48 h
In short: (§2)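 Run in the NCI 60-human-tumour-cell-line panel, tested over a 5-log dose range. Dose–response curves gave three values per cell line, each as a log10 molar concentration: GI50 (50% inhibition of net cell growth), TGI (total inhibition of net growth) and LC50 (50% net cell death). The mean graph midpoint is the arithmetic mean over all lines, with insensitive lines entered at the highest concentration tested.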

NCI-H460 = assay: Anticancer activity against human NCI-H460 cells assessed as cell growth at 100 uM after 48 hrs by sulforhodamine B assay; settings: NCI-H460, 48 h, read-out: Activity
SF-268 [1] = assay: Anticancer activity against human SF268 cells assessed as cell growth at 100 uM after 48 hrs by sulforhodamine B assay; settings: SF-268, 48 h, read-out: Activity
SW-620 = assay: Growth inhibition of human SW620 cells after 48 hrs by sulforhodamine B assay; settings: SW-620, 48 h; in short: as §2
SK-MEL-28 = assay: Growth inhibition of human SK-MEL-28 cells after 48 hrs by sulforhodamine B assay; settings: SK-MEL-28, 48 h; in short: as §1
SF-268 [2] = assay: Growth inhibition of human SF268 cells after 48 hrs by sulforhodamine B assay; settings: SF-268, 48 h; in short: as §1
U-251 = assay: Growth inhibition of human U251 cells after 48 hrs by sulforhodamine B assay; settings: U-251, 48 h; in short: as §2
CAKI-1 = assay: Growth inhibition of human Caki1 cells after 48 hrs by sulforhodamine B assay; settings: CAKI-1, 48 h; in short: as §1
SK-MEL-5 = assay: Growth inhibition of human SK-MEL-5 cells after 48 hrs by sulforhodamine B assay; settings: SK-MEL-5, 48 h; in short: as §1
DU-145 = assay: Growth inhibition of human DU145 cells after 48 hrs by sulforhodamine B assay; settings: DU-145, 48 h; in short: as §1
HCT-116 = assay: Growth inhibition of human HCT116 cells after 48 hrs by sulforhodamine B assay; settings: HCT-116, 48 h; in short: as §1
SF-295 = assay: Growth inhibition of human SF295 cells after 48 hrs by sulforhodamine B assay; settings: SF-295, 48 h; in short: as §1
NCI-H23 = assay: Growth inhibition of human NCI-H23 cells after 48 hrs by sulforhodamine B assay; settings: NCI-H23, 48 h; in short: as §1
SK-MEL-2 = assay: Growth inhibition of human SK-MEL-2 cells after 48 hrs by sulforhodamine B assay; settings: SK-MEL-2, 48 h; in short: as §1
A549 = assay: Growth inhibition of human A549 cells after 48 hrs by sulforhodamine B assay; settings: A549, 48 h; in short: as §1
MCF7 [3] = assay: Growth inhibition of human MCF7 cells after 48 hrs by sulforhodamine B assay; settings: MCF7, 48 h; in short: as §1
LOX IMVI = assay: Growth inhibition of human LOXIMVI cells after 48 hrs by sulforhodamine B assay; in short: as §1
MCF7 [4] = assay: Anticancer activity against human MCF7 cells assessed as cell growth at 100 uM after 48 hrs by sulforhodamine B assay; settings: MCF7, 48 h, read-out: Activity
IGROV-1 = assay: Growth inhibition of human IGROV1 cells after 48 hrs by sulforhodamine B assay; settings: IGROV-1, 48 h; in short: as §1
UO-31 = assay: Growth inhibition of human UO31 cells after 48 hrs by sulforhodamine B assay; settings: UO-31, 48 h; in short: as §2
[5] = Growth inhibition of human […] cells after 48 hrs by sulforhodamine B assay; in short: as §1
NCI-H322M = assay: Growth inhibition of human NCI-H322M cells after 48 hrs by sulforhodamine B assay; in short: as §1
MDA-MB-435 = assay: Growth inhibition of human MDA-MB-435 cells after 48 hrs by sulforhodamine B assay; settings: MDA-MB-435, 48 h; in short: as §1
786-0 = assay: Growth inhibition of human 786-0 cells after 48 hrs by sulforhodamine B assay; settings: 786-0, 48 h; in short: as §1
[6] = read-out: pLC50 (the source's name) (converted)

Compound: COc1cc(CNc2nc3cc(N)cc(N)c3nc2-c2ccccc2)cc(OC)c1OC
- GI50 (K562): 1.78 µM
- LC50 (K562): > 50.1 µM
- TGI (K562; read-out: pTGI (converted)): > 50.1 µM
- GI50 (M14): 9.55 µM
- CC50 (M14; [6]): 34.7 µM
- TGI (M14; read-out: pTGI (converted)): 18.2 µM
- GI50 (NCI-H522): > 50.1 µM
- LC50 (NCI-H522): > 50.1 µM
- TGI (NCI-H522; read-out: pTGI (converted)): > 50.1 µM
- GI50 (HOP-62): 17 µM
- LC50 (HOP-62): > 50.1 µM
- TGI (HOP-62; read-out: pTGI (converted)): > 50.1 µM
- GI50 (SK-OV-3): 5.37 µM
- CC50 (SK-OV-3; [6]): 36.3 µM
- TGI (SK-OV-3; read-out: pTGI (converted)): 13.8 µM
- GI50 (UACC-62): 8.13 µM
- CC50 (UACC-62; [6]): 29.5 µM
- TGI (UACC-62; read-out: pTGI (converted)): 15.5 µM
- growth at 100 µM (NCI-H460): 7%
- growth at 100 µM (SF-268 [1]): 15%
- GI50 (SW-620): 1.55 µM
- CC50 (SW-620; [6]): > 50.1 µM
- TGI (SW-620; read-out: pTGI (converted)): 4.47 µM
- GI50 (SK-MEL-28): 8.51 µM
- CC50 (SK-MEL-28; [6]): 36.3 µM
- TGI (SK-MEL-28; read-out: pTGI (converted)): 17.8 µM
- GI50 (SF-268 [2]): 2.95 µM
- LC50 (SF-268 [2]): 49 µM
- TGI (SF-268 [2]; read-out: pTGI (converted)): 14.1 µM
- GI50 (U-251): 1.74 µM
- LC50 (50% net cell kill) (U-251): 30.2 µM
- TGI (U-251; read-out: pTGI (converted)): 6.31 µM
- GI50 (CAKI-1): 1.91 µM
- CC50 (CAKI-1; [6]): 31.6 µM
- TGI (CAKI-1; read-out: pTGI (converted)): 8.71 µM
- GI50 (SK-MEL-5): 0.724 µM
- CC50 (SK-MEL-5; [6]): 29.5 µM
- TGI (SK-MEL-5; read-out: pTGI (converted)): 7.76 µM
- GI50 (DU-145): 5.25 µM
- CC50 (DU-145; [6]): > 50.1 µM
- TGI (DU-145; read-out: pTGI (converted)): 20 µM
- GI50 (HCT-116): 9.77 µM
- LC50 (concentration causing 50% net cell death) (HCT-116): 37.2 µM
- TGI (HCT-116; read-out: pTGI (converted)): 19.1 µM
- GI50 (SF-295): 1.66 µM
- LC50 (50% net cell kill) (SF-295): 37.2 µM
- TGI (SF-295; read-out: pTGI (converted)): 5.62 µM
- GI50 (NCI-H23): 8.71 µM
- LC50 (50% net cell kill concentration) (NCI-H23): 33.9 µM
- TGI (NCI-H23; read-out: pTGI (converted)): 17 µM
- GI50 (SK-MEL-2): 16.2 µM
- CC50 (SK-MEL-2; [6]): > 50.1 µM
- TGI (SK-MEL-2; read-out: pTGI (converted)): > 50.1 µM
- GI50 (A549): 4.27 µM
- LC50 (A549): > 50.1 µM
- TGI (A549; read-out: pTGI (converted)): 33.1 µM
- GI50 (MCF7 [3]): 1.55 µM
- CC50 (MCF7 [3]; [6]): > 50.1 µM
- TGI (MCF7 [3]; read-out: pTGI (converted)): > 50.1 µM
- GI50 (LOX IMVI): 3.16 µM
- LC50 (LOX IMVI): 26.3 µM
- TGI (LOX IMVI; read-out: pTGI (converted)): 10.5 µM
- growth at 100 µM (MCF7 [4]): 0%
- GI50 (IGROV-1): 9.12 µM
- CC50 (IGROV-1; [6]): > 50.1 µM
- TGI (IGROV-1; read-out: pTGI (converted)): > 50.1 µM
- GI50 (UO-31): 11.2 µM
- CC50 (UO-31; [6]): > 50.1 µM
- TGI (UO-31; read-out: pTGI (converted)): > 50.1 µM
- GI50 [5]: 0.692 µM
- LC50 [5]: > 50.1 µM
- TGI ([5]; read-out: pTGI (converted)): 3.02 µM
- GI50 (NCI-H322M): 3.02 µM
- LC50 (NCI-H322M): > 50.1 µM
- TGI (NCI-H322M; read-out: pTGI (converted)): 15.8 µM
- GI50 (MDA-MB-435): 0.229 µM
- CC50 (MDA-MB-435; [6]): 2.88 µM
- TGI (MDA-MB-435; read-out: pTGI (converted)): 0.912 µM
- GI50 (786-0): 15.5 µM
- CC50 (786-0; [6]): > 50.1 µM
- TGI (786-0; read-out: pTGI (converted)): > 50.1 µM
